# In all, about 20,000 compounds went through this assay and about 10 (0.05%) were called active. Cut-off read from the data, not from the text of the source: active = inhibition above about 40%; inactive = the rest. The entries come from a sample that favours actives as a whole.
# Assay: growth inhibitors of wild type E. coli, primary screen, strain BW25113 wild type, absorbance readout (AID 552);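 note: bacteria exposed to compound for 20 hours at 37 °C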
# Settings: OD600, at 10 µM, active compounds read high
# Method in brief: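 assay system = bacterial strain in a whole-cell growth screen | quantity = inoculum from a 1:1000 dilution of a 1.5 h subculture | buffer or medium = LB broth with 50 µg/mL kanamycin | compound dosing = one dose, 10 µM final | schedule = compound exposure of 20 h at 37 °C | technique = absorbance at 615 nm as a measure of bacterial growth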
row,Structure (SMILES),inhibition
1,CCOC(=O)C1CCN(C(=O)Cn2cc(C#N)c3ccccc32)CC1,6.78% (inactive)
2,O=C(OCc1ccccc1F)c1ccc2c(c1)OCCO2,6.06% (inactive)
3,CC(C)n1c(NCc2c[nH]c3ccccc23)nc2ccccc21,18.1% (inactive)
4,O=C(O)C1CC=C(Cl)CC1C(=O)NCc1ccccc1 (stereo unspecified),-2.5% (inactive)
5,CSc1cccc(NC(=O)CSc2ccccc2)c1,-12.8% (inactive)
6,COC(=O)Cc1c(C)c2ccc(OCC(=O)NCc3ccc4c(c3)OCO4)cc2oc1=O,-21.1% (inactive)
7,CCOC(=O)CSc1nnc(-c2ccncc2)o1,-0.95% (inactive)
8,CNC(=O)NCCN1CCCC1=O,7.98% (inactive)
9,CC(C)c1ccc(N2CC(C(=O)Nc3nccs3)CC2=O)cc1 (stereo unspecified),2.9% (inactive)
10,CC(=O)NCCc1ccc(S(=O)(=O)N(C)C2CCS(=O)(=O)C2)cc1 (stereo unspecified),-15.7% (inactive)
11,Cc1noc(C)c1C(=O)Nc1ccccn1,-22.1% (inactive)
12,O=C1C2(c3ccccc3)CN(CCCO)CC1(c1ccccc1)CN(CCCO)C2,-16.6% (inactive)
13,COC(=O)c1ccc(C2CC(=O)Nc3cc(OC)c(OC)cc32)cc1 (stereo unspecified),-20.6% (inactive)
14,COC(=O)c1ccc(Oc2nc(Nc3ccc(F)cc3)nc(N3CCCC3)n2)cc1,-16.9% (inactive)
15,Cc1cc(NC(=O)CN2CCC(O)(c3cccc(F)c3)CC2)no1,-0.42% (inactive)
16,CCc1nnc(NC(=O)C2CCCN2S(=O)(=O)c2ccccc2)s1 (stereo unspecified),-21% (inactive)
17,COc1ccccc1-c1cc(C(=O)NCCCn2ccnc2)no1,-4.16% (inactive)
18,CCOC(=O)COc1ccc(Cl)cc1C1NC(=O)NC(C)=C1C(C)=O (stereo unspecified),-10.9% (inactive)
19,CCCC(=O)Nc1ccc(C(=O)NCCCn2ccnc2)cc1,-11.9% (inactive)
20,COc1ccc(CCNS(=O)(=O)c2ccc(C(=O)NCc3ccco3)cc2)cc1OC,8.04% (inactive)
21,O=C(OCC(O)C(O)COC(=O)c1ccccc1)c1ccccc1 (stereo unspecified),-18.9% (inactive)
22,Cc1cc(C)nc(NC(=O)C(C)N2C(=O)c3ccccc3C2=O)n1 (stereo unspecified),-17.9% (inactive)
23,CCOC(=O)c1c(C)nc(-c2ccccc2)nc1NC(=O)C(C)C,-20.2% (inactive)
24,O=C(Cn1nnc(-c2ccc(CN3CCOCC3)cc2)n1)NC1CCCCC1,-1.75% (inactive)
25,COc1cc(C2C(C#N)=C(C)NC3=C2C(=O)CC(C)(C)C3)ccc1O (stereo unspecified),5.23% (inactive)
26,Cc1cc(NC(=O)Cn2nc(C(F)(F)F)c3c2CCCC3)no1,-16.9% (inactive)

row,Structure (SMILES),inhibition
1,C/C(=C(\C#N)C(=O)NCCCN1CCOCC1)N(C)C,2.5% (inactive)
2,CCOC(=O)c1cc(NC(=O)SCC(=O)O)c(C)nc1C,-3.26% (inactive)
3,O=c1ccc2cc(S(=O)(=O)N3CCN(c4ccccc4)CC3)ccc2o1,-12.1% (inactive)
4,Cc1nnc2sc(-c3ccco3)nn12,-19.1% (inactive)
5,Cc1cc(Cl)c(S(=O)(=O)NCCC(=O)O)cc1OCC(N)=O,-0.81% (inactive)
6,COC(=O)C(C)Sc1nc2c(c(=O)n(C)c(=O)n2C)n1Cc1cccc(C)c1 (stereo unspecified),8.4% (inactive)
7,COc1ccc(-c2cc3ccc(OCc4nn[nH]n4)cc3oc2=O)cc1,-2.44% (inactive)
8,C/C(N)=C(\C#N)C(=O)NCCc1ccccn1,-3.41% (inactive)
9,Cc1cc(Cl)ccc1N1C(=O)CC(SCCC(=O)O)C1=O (stereo unspecified),0.27% (inactive)
10,COc1ccc(S(=O)(=O)N2CCOCC2)cc1C(=O)Nc1nc2ccccc2s1,4.62% (inactive)
11,C=CCNC(=O)CSc1nc2sc(C)c(C)c2c(=O)[nH]1,-0.815% (inactive)
12,Cc1nn(-c2ccccc2)c2[nH]c(C(F)(F)F)cc(=O)c12,-5.63% (inactive)
13,O=C(c1ccccc1-c1ccccc1)N1CCOCC1,-14.8% (inactive)
14,Cc1occc1C(=O)Nc1nnc(C2CCCCC2)s1,0.21% (inactive)
15,Cn1c(=O)[nH]c(=O)c2c1nc(N(CCO)Cc1ccccc1)n2Cc1ccccc1Cl,-2.48% (inactive)
16,Cc1ccc(-c2noc(CSc3nnc(-c4ccccc4)n3C)n2)cc1,13.8% (inactive)
17,CCc1ccc(CCC(=O)Nc2ccc(S(N)(=O)=O)cc2)o1,-21.2% (inactive)
18,CS(=O)(=O)N(Cc1nc2sc3c(c2c(=O)[nH]1)CCCC3)C1CCCCC1,9.07% (inactive)
19,CCOC(=O)c1c(N)c(C#N)nn1-c1ccccc1C(=O)OC,-8.34% (inactive)
20,Cc1cc2c(cc1C)NC(c1ccccn1)C1=C(CC(C)(C)CC1=O)N2 (stereo unspecified),-18.9% (inactive)
21,Cn1c(=O)c2c(ncn2CC(=O)N2CCN(c3ccccc3)CC2)n(C)c1=O,0.27% (inactive)
22,O=C(Nc1cccnc1)c1ccc2c(c1)OCO2,6.74% (inactive)
23,CC1(C)C(=O)Nc2ccccc2N1C(=O)COC(=O)Cn1cnc2ccccc2c1=O,-1.7% (inactive)
24,CCOC(=O)N1CCC(O)(c2cc(C)c(C)cc2C)CC1,2.31% (inactive)
25,COc1ccc(-c2noc(COc3ccc(Cl)c(C)c3)n2)cc1,15.8% (inactive)
26,COc1ccccc1NC1=NC2(CCCC2)N=C(N)N1,5.8% (inactive)

row,Structure (SMILES),inhibition
1,CC(C(=O)N1CCOCC1)N1c2cccc3cccc(c23)S1(=O)=O (stereo unspecified),-6.66% (inactive)
2,COc1cc(-c2nc(S(=O)(=O)c3ccc(Cl)cc3)c(N(C)C)o2)cc(OC)c1OC,-0.36% (inactive)
3,Cc1cc(C)c2c(n1)nn1c(N3CCN(c4cccc(Cl)c4)CC3)cc(C)nc21,-4.02% (inactive)
4,Cc1noc(C)c1CSc1nc2cc(S(=O)(=O)N3CCOCC3)ccc2o1,-3.26% (inactive)
5,CC(C)C[C@H](NC(=O)[C@@H]1O[C@H]1C(=O)O)C(=O)NCCCCN=C(N)N,-3.4% (inactive)
6,Cc1ccc(S(=O)(=O)N(C)CC(=O)NC2CCCC2)cc1,-2.1% (inactive)
7,Cc1nn(CC(=O)Nc2ccc3c(c2)nc(CN2CCCCC2)n3C)c(=O)c2ccccc12,2.04% (inactive)
8,COc1ccc(CSc2nc(N3CCOCC3)c3c(c2C#N)CC(C)(C)OC3)cc1,-19.4% (inactive)
9,CS(=O)(=O)N(CC(=O)N1CCOCC1)c1ccc2c3c(cccc13)CC2,-16.3% (inactive)
10,CCOC(=O)c1ccc(NC(=O)CSc2nnc(COc3ccccc3OC)n2C)cc1,-14.8% (inactive)
11,COc1ccc(OC)c(S(=O)(=O)Nc2ccccc2F)c1,-13.8% (inactive)
12,O=C(O)Cc1ccc(NC(=O)c2cccs2)cc1,-19.2% (inactive)
13,COc1c(C(=O)N2CCCC2)ccc2ccccc12,-8.42% (inactive)
14,COCCCN1C(=O)C(=O)/C(=C(/O)c2ccc3c(c2)CC(C)O3)C1c1cccnc1 (stereo unspecified),-17.6% (inactive)
15,CC(C)Cc1ccc(S(=O)(=O)N2CCN(C(=O)c3ccco3)CC2)cc1,-19.7% (inactive)
16,CCOc1ccc(Cn2nnc(C(=O)Nc3ccc(OC)cc3OC)c2N)cc1,1.62% (inactive)
17,CCOC(=O)n1c(SCC(=O)N(CC)CC)nc2ccccc21,-3.3% (inactive)
18,Cc1ccc(NC2=NC(c3ccccc3)n3c(nc(C)cc3=O)N2)cc1 (stereo unspecified),-1.73% (inactive)
19,COc1ccc(OC)c(C(=O)c2ccc(C(=O)O)cc2)c1,-4.3% (inactive)
20,CCOC(=O)N1CCN(CC(=O)c2c(C)[nH]c3ccccc23)CC1,8.75% (inactive)
21,CCC(=O)Nc1nc(OC)cc(OC)n1,-16.5% (inactive)
22,COC(=O)C(C)N(C#N)c1nc(C)nc(C)n1 (stereo unspecified),-24.9% (inactive)
23,COCCn1c(-c2ccc(OC)c(OC)c2)nc2ccccc21,-1.61% (inactive)
24,Cn1nnnc1SCC(=O)N1CCN(C(c2ccccc2)c2ccccc2)CC1,4.16% (inactive)

# — PubChem BioAssay AID552 (SRMLSC, 2006)
